In ChEMBL document CHEMBL4038311, “An Ursolic Acid Derived Small Molecule Triggers Cancer Cell Death through Hyperstimulation of Macropinocytosis” (J Med Chem, 2017):
Activity calls are given as the source filed them. The rule behind the calls is not given here.

Legend:
MCF7 [1] = experiment: Anticancer activity against human MCF7 cells assessed as cell viability at 20 uM after 48 hrs by CCK8 assay relative to control; format: functional; conditions: MCF7, 48 h, read-out: Activity
In short: (§1)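 Cells (5000/well, pre-incubated overnight) exposed to 20 µM for 48 h. CCK-8 absorbance read at 450 nm. Viability given as percent of vehicle (DMSO) control, mean ± SD. Six parallel wells per condition, at least three independent repeats.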

HeLa [2] = experiment: Anticancer activity against human HeLa cells assessed as vacuole formation at 20 uM after 24 hrs by phase contrast microscopic analysis; format: functional, cell-based
HT-1080 [3] = experiment: Anticancer activity against human HT1080 cells assessed as vacuole formation at 20 uM after 24 hrs by phase contrast microscopic analysis; format: functional, cell-based
MCF7 [4] = experiment: Anticancer activity against human MCF7 cells assessed as vacuole formation at 20 uM after 24 hrs by phase contrast microscopic analysis; format: functional, cell-based
SK-N-MC [5] = experiment: Anticancer activity against human SK-N-MC cells assessed as vacuole formation at 20 uM after 24 hrs by phase contrast microscopic analysis; format: functional, cell-based
HepG2 [6] = experiment: Anticancer activity against human HepG2 cells assessed as vacuole formation at 20 uM after 24 hrs by phase contrast microscopic analysis; format: functional, cell-based
HepG2 [7] = experiment: Anticancer activity against human HepG2 cells assessed as cell viability at 20 uM after 48 hrs by CCK8 assay relative to control; format: functional; conditions: HepG2, 48 h, read-out: Activity; in short: as §1
HeLa [8] = experiment: Anticancer activity against human HeLa cells assessed as cell viability at 20 uM after 48 hrs by CCK8 assay relative to control; format: functional; conditions: read-out: Activity; in short: as §1
SK-N-MC [9] = experiment: Anticancer activity against human SK-N-MC cells assessed as cell viability at 20 uM after 48 hrs by CCK8 assay relative to control; format: functional; conditions: read-out: Activity; in short: as §1
HT-1080 [10] = experiment: Anticancer activity against human HT1080 cells assessed as cell viability at 20 uM after 48 hrs by CCK8 assay relative to control; format: functional; conditions: HT-1080, 48 h, read-out: Activity; in short: as §1
HeLa [11] = experiment: Induction of apoptosis in human HeLa cells assessed as increase in cleaved PARP1 levels at 100 nM after 24 to 48 hrs by Western blot analysis; format: functional, cell-based
HeLa [12] = experiment: Anticancer activity against human HeLa cells assessed as decrease in cell viability at 100 nM preincubated cells with Z-VAD-FMK for 1 hr followed by compound addition measured after 48 hrs by CCK8 assay; format: functional, cell-based
HeLa [13] = experiment: Induction of apoptosis in human HeLa cells assessed as increase in cleaved caspase-3 levels at 100 nM after 24 to 48 hrs by Western blot analysis; format: functional, cell-based

## C[C@H]1[C@H](C)CC[C@]2(C(=O)O)CC[C@]3(C)C(=CC[C@@H]4[C@@]5(C)Cc6cnn(-c7cccc(C#N)c7)c6C(C)(C)[C@@H]5CC[C@]43C)[C@H]12
MCF7 [1]
  viability at 20 µM: 28.1%
HeLa [2]
  Activity: Active
HT-1080 [3]
  Activity: Active
MCF7 [4]
  Activity: Active
SK-N-MC [5]
  Activity: Active
HepG2 [6]
  Activity: Active
HepG2 [7]
  viability at 20 µM: 29.3%
HeLa [8]
  viability at 20 µM: 37.3%
SK-N-MC [9]
  viability at 20 µM: 31%
HT-1080 [10]
  viability at 20 µM: 37.5%

## C[C@H]1[C@H](C)CC[C@]2(C(=O)O)CC[C@]3(C)C(=CC[C@@H]4[C@@]5(C)Cc6cnn(-c7cccc(F)c7)c6C(C)(C)[C@@H]5CC[C@]43C)[C@H]12
MCF7 [1]
  viability at 20 µM: 46.6%
HeLa [2]
  Activity: inactive
HT-1080 [3]
  Activity: inactive
MCF7 [4]
  Activity: inactive
SK-N-MC [5]
  Activity: inactive
HepG2 [6]
  Activity: inactive
HepG2 [7]
  viability at 20 µM: 29.5%
HeLa [8]
  viability at 20 µM: 33.3%
SK-N-MC [9]
  viability at 20 µM: 24.6%
HT-1080 [10]
  viability at 20 µM: 33.5%

## C[C@H]1[C@H](C)CC[C@]2(C(=O)O)CC[C@]3(C)C(=CC[C@@H]4[C@@]5(C)Cc6cnn(-c7ccccc7)c6C(C)(C)[C@@H]5CC[C@]43C)[C@H]12
MCF7 [1]
  viability at 20 µM: 46.5%
HeLa [2]
  Activity: inactive
HT-1080 [3]
  Activity: inactive
MCF7 [4]
  Activity: inactive
SK-N-MC [5]
  Activity: inactive
HepG2 [6]
  Activity: inactive
HepG2 [7]
  viability at 20 µM: 60.1%
HeLa [8]
  viability at 20 µM: 40.9%
SK-N-MC [9]
  viability at 20 µM: 57.4%
HT-1080 [10]
  viability at 20 µM: 38.7%

## CC(=O)O[C@H]1C(=O)[C@@]2(C)[C@H]([C@H](OC(=O)c3ccccc3)[C@]3(O)C[C@H](OC(=O)[C@H](O)[C@@H](NC(=O)c4ccccc4)c4ccccc4)C(C)=C1C3(C)C)[C@]1(OC(C)=O)CO[C@@H]1C[C@@H]2O
HeLa [11]
  Activity: Active
HeLa [12]
  Activity: inactive
HeLa [13]
  Activity: Active

## C[C@H]1[C@H](C)CC[C@]2(C(=O)O)CC[C@]3(C)C(=CC[C@@H]4[C@@]5(C)Cc6cnn(-c7ccncc7)c6C(C)(C)[C@@H]5CC[C@]43C)[C@H]12
MCF7 [1]
  viability at 20 µM: 39.7%
HeLa [2]
  Activity: inactive
HT-1080 [3]
  Activity: inactive
MCF7 [4]
  Activity: inactive
SK-N-MC [5]
  Activity: inactive
HepG2 [6]
  Activity: inactive
HepG2 [7]
  viability at 20 µM: 56.8%
HeLa [8]
  viability at 20 µM: 54.2%
SK-N-MC [9]
  viability at 20 µM: 79.9%
HT-1080 [10]
  viability at 20 µM: 30.9%

## C[C@H]1[C@H](C)CC[C@]2(C(=O)O)CC[C@]3(C)C(=CC[C@@H]4[C@@]5(C)Cc6cnn(CCO)c6C(C)(C)[C@@H]5CC[C@]43C)[C@H]12
MCF7 [1]
  viability at 20 µM: 40.5%
HeLa [2]
  Activity: inactive
HT-1080 [3]
  Activity: inactive
MCF7 [4]
  Activity: inactive
SK-N-MC [5]
  Activity: inactive
HepG2 [6]
  Activity: inactive
HepG2 [7]
  viability at 20 µM: 57%
HeLa [8]
  viability at 20 µM: 47%
SK-N-MC [9]
  viability at 20 µM: 63.3%
HT-1080 [10]
  viability at 20 µM: 39%

## C[C@H]1[C@H](C)CC[C@]2(C(=O)O)CC[C@]3(C)C(=CC[C@@H]4[C@@]5(C)Cc6cnn(C7CCCC7)c6C(C)(C)[C@@H]5CC[C@]43C)[C@H]12
MCF7 [1]
  viability at 20 µM: 36.2%
HeLa [2]
  Activity: Active
HT-1080 [3]
  Activity: Active
MCF7 [4]
  Activity: Active
SK-N-MC [5]
  Activity: Active
HepG2 [6]
  Activity: Active
HepG2 [7]
  viability at 20 µM: 44.6%
HeLa [8]
  viability at 20 µM: 30.8%
SK-N-MC [9]
  viability at 20 µM: 31.4%
HT-1080 [10]
  viability at 20 µM: 27.9%

## CCOC(=O)Cn1ncc2c1C(C)(C)[C@@H]1CC[C@]3(C)[C@H](CC=C4[C@@H]5[C@@H](C)[C@H](C)CC[C@]5(C(=O)O)CC[C@]43C)[C@@]1(C)C2
MCF7 [1]
  viability at 20 µM: 28.9%
HeLa [2]
  Activity: inactive
HT-1080 [3]
  Activity: inactive
MCF7 [4]
  Activity: inactive
SK-N-MC [5]
  Activity: inactive
HepG2 [6]
  Activity: inactive
HepG2 [7]
  viability at 20 µM: 43.7%
HeLa [8]
  viability at 20 µM: 44.2%
SK-N-MC [9]
  viability at 20 µM: 66.6%
HT-1080 [10]
  viability at 20 µM: 55.2%

## C[C@H]1[C@H](C)CC[C@]2(C(=O)O)CC[C@]3(C)C(=CC[C@@H]4[C@@]5(C)Cc6c(C(F)(F)F)nn(C)c6C(C)(C)[C@@H]5CC[C@]43C)[C@H]12
MCF7 [1]
  viability at 20 µM: 47.6%
HeLa [2]
  Activity: Active
HT-1080 [3]
  Activity: Active
MCF7 [4]
  Activity: Active
SK-N-MC [5]
  Activity: Active
HepG2 [6]
  Activity: Active
HepG2 [7]
  viability at 20 µM: 46%
HeLa [8]
  viability at 20 µM: 44.9%
SK-N-MC [9]
  viability at 20 µM: 67.4%
HT-1080 [10]
  viability at 20 µM: 35.8%

## C[C@H]1[C@H](C)CC[C@]2(C(=O)O)CC[C@]3(C)C(=CC[C@@H]4[C@@]5(C)CC[C@H](O)C(C)(C)[C@@H]5CC[C@]43C)[C@H]12 [URSOLIC ACID]
MCF7 [1]
  viability at 20 µM: 57.6%
HeLa [2]
  Activity: inactive
HT-1080 [3]
  Activity: inactive
MCF7 [4]
  Activity: inactive
SK-N-MC [5]
  Activity: inactive
HepG2 [6]
  Activity: inactive
HepG2 [7]
  viability at 20 µM: 34.1%
HeLa [8]
  viability at 20 µM: 43.3%
SK-N-MC [9]
  viability at 20 µM: 67.2%
HT-1080 [10]
  viability at 20 µM: 39.4%

## C[C@H]1[C@H](C)CC[C@]2(C(=O)O)CC[C@]3(C)C(=CC[C@@H]4[C@@]5(C)Cc6cnn(-c7ccc(F)cc7)c6C(C)(C)[C@@H]5CC[C@]43C)[C@H]12
MCF7 [1]
  viability at 20 µM: 34.3%
HeLa [2]
  Activity: Active
HT-1080 [3]
  Activity: Active
MCF7 [4]
  Activity: Active
SK-N-MC [5]
  Activity: Active
HepG2 [6]
  Activity: Active
HepG2 [7]
  viability at 20 µM: 58.6%
HeLa [8]
  viability at 20 µM: 24.4%
SK-N-MC [9]
  viability at 20 µM: 39.4%
HT-1080 [10]
  viability at 20 µM: 27.3%

## C[C@H]1[C@H](C)CC[C@]2(C(=O)O)CC[C@]3(C)C(=CC[C@@H]4[C@@]5(C)Cc6cnn(C)c6C(C)(C)[C@@H]5CC[C@]43C)[C@H]12
MCF7 [1]
  viability at 20 µM: 47.6%
HeLa [2]
  Activity: Active
HT-1080 [3]
  Activity: Active
MCF7 [4]
  Activity: Active
SK-N-MC [5]
  Activity: Active
HepG2 [6]
  Activity: Active
HepG2 [7]
  viability at 20 µM: 46%
HeLa [8]
  viability at 20 µM: 44.9%
SK-N-MC [9]
  viability at 20 µM: 67.4%
HT-1080 [10]
  viability at 20 µM: 35.8%

## C[C@H]1[C@H](C)CC[C@]2(C(=O)O)CC[C@]3(C)C(=CC[C@@H]4[C@@]5(C)Cc6cnn(CC7CC7)c6C(C)(C)[C@@H]5CC[C@]43C)[C@H]12
MCF7 [1]
  viability at 20 µM: 33.4%
HeLa [2]
  Activity: inactive
HT-1080 [3]
  Activity: inactive
MCF7 [4]
  Activity: inactive
SK-N-MC [5]
  Activity: inactive
HepG2 [6]
  Activity: inactive
HepG2 [7]
  viability at 20 µM: 33.9%
HeLa [8]
  viability at 20 µM: 19.9%
SK-N-MC [9]
  viability at 20 µM: 33.9%
HT-1080 [10]
  viability at 20 µM: 23.5%
